Measured values from ChEMBL document CHEMBL1139420, “Antibacterial profile against drug-resistant Staphylococcus epidermidis clinical strain and structure-activity relationship studies of 1H-pyrazolo[3,4-b]pyridine and thieno[2,3-b]pyridine derivatives” (Bioorg Med Chem, 2008).
In brackets after ≈: the same amount, converted by molar mass. Activity calls are given as the source filed them. The calls are words filed in the database; no cut-off is given here.

Columns and labels:
[1] = system: Staphylococcus epidermidis; experiment: Antibacterial activity against drug-resistant Staphylococcus epidermidis clinical isolate after 24 hrs by macro-dilution broth method; format: functional
[2] = Cytotoxicity against human PBMC assessed as cell viability at 700 uM after 3 to 5 days by XTT method; format: cell-based; details: PBMC (peripheral blood mononuclear cells), read-out: Activity
In short: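 Human PBMCs from healthy donors isolated by density gradient from buffy coats, kept in RPMI 1640 with 10% heat-inactivated FBS, penicillin, streptomycin, 2 mM glutamine, 10 mM Hepes; stimulated 2–3 days with 5 µg/mL PHA, then kept with 5 U/mL IL-2. Compound at 700 µM, 5% CO2, 37 °C; XTT added, OD 450 nm after 2 h; duplicate, at least three times.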

Proteus mirabilis = experiment: Antibacterial activity against drug-resistant Proteus mirabilis clinical isolate assessed as inhibition zone diameter after 24 hrs by antibacterial susceptibility test; format: functional, organism-based
[3] = system: Staphylococcus epidermidis; experiment: Antibacterial activity against drug-resistant Staphylococcus epidermidis clinical isolate at 10 times MIC; format: functional, organism-based
In short: (§1)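 Growth-curve assay on fluoro-substituted derivatives (ortho-, meta-, para-F). Logarithmic-phase cultures incubated with compound at 1× and 10× MIC and at 5 mg/mL. Optical density at 560 nm monitored over 6 h and expressed as growth (%) relative to untreated control.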

[4] = system: Acinetobacter calcoaceticus; experiment: Antibacterial activity against drug-resistant Acinetobacter calcoaceticus clinical isolate assessed as inhibition zone diameter after 24 hrs by antibacterial susceptibility test; format: functional, organism-based
Enterococcus faecalis = experiment: Antibacterial activity against drug-resistant Enterococcus faecalis clinical isolate assessed as inhibition zone diameter after 24 hrs by antibacterial susceptibility test; format: functional, organism-based
Klebsiella pneumoniae = experiment: Antibacterial activity against drug-resistant Klebsiella pneumoniae clinical isolate assessed as inhibition zone diameter after 24 hrs by antibacterial susceptibility test; format: functional, organism-based
[5] = system: Staphylococcus epidermidis; experiment: Antibacterial activity against drug-resistant Staphylococcus epidermidis clinical isolate assessed as inhibition zone diameter after 24 hrs by antibacterial susceptibility test; format: functional
Escherichia coli = experiment: Antibacterial activity against drug-resistant Escherichia coli clinical isolate assessed as inhibition zone diameter after 24 hrs by antibacterial susceptibility test; format: functional, organism-based
Serratia marcescens = experiment: Antibacterial activity against drug-resistant Serratia marcescens clinical isolate assessed as inhibition zone diameter after 24 hrs by antibacterial susceptibility test; format: functional, organism-based
Pseudomonas aeruginosa = experiment: Antibacterial activity against drug-resistant Pseudomonas aeruginosa clinical isolate assessed as inhibition zone diameter after 24 hrs by antibacterial susceptibility test; format: functional, organism-based
Enterobacter cloacae = experiment: Antibacterial activity against drug-resistant Enterobacter cloacae clinical isolate assessed as inhibition zone diameter after 24 hrs by antibacterial susceptibility test; format: functional, organism-based
[6] = system: Staphylococcus epidermidis; experiment: Antibacterial activity against drug-resistant Staphylococcus epidermidis clinical isolate at 16 ug/ml; format: functional, organism-based
[7] = system: Staphylococcus epidermidis; experiment: Antibacterial activity against drug-resistant Staphylococcus epidermidis clinical isolate at 5 mg/ml; format: functional, organism-based; in short: as §1

Row | Compound | MIC [1] [µg/mL] | viability at 700 µM [2] [%] | Activity (Proteus mirabilis) | Activity [3] | Activity [4] | Activity (Enterococcus faecalis) | Activity (Klebsiella pneumoniae) | inhibition zone (IZ) [5] [mm] | Activity (Escherichia coli) | Activity (Serratia marcescens) | Activity (Pseudomonas aeruginosa) | Activity (Enterobacter cloacae) | Activity [6] | Activity [7]
1 | O=C(O)c1cnc2c(cnn2-c2ccccc2)c1Nc1cccc(F)c1 | 16 (≈ 45.9 µM) | 100 | inactive | Active | inactive | inactive | inactive | 20 | inactive | inactive | inactive | inactive | Active | 
2 | O=C(O)c1cnc2c(cnn2-c2ccccc2)c1Nc1ccccc1F |  |  |  |  |  |  |  |  |  |  |  |  |  | inactive
3 | O=C(O)c1cnc2c(cnn2-c2ccccc2)c1Nc1cccc(Cl)c1 | 16 (≈ 43.9 µM) | 100 | inactive |  | inactive | inactive | inactive | 17 | inactive | inactive | inactive | inactive |  | 
4 | Cc1cccc(Nc2c(C(=O)O)cnc3c2cnn3-c2ccccc2)c1 | 64 (≈ 186 µM) | 100 | inactive |  | inactive | inactive | inactive | 16 | inactive | inactive | inactive | inactive |  | 
5 | O=C(O)c1cnc2c(cnn2-c2ccccc2)c1Nc1cccc(Br)c1 | 16 (≈ 39.1 µM) | 100 | inactive |  | inactive | inactive | inactive | 17 | inactive | inactive | inactive | inactive |  | 
6 | COc1cccc(Nc2c(C(=O)O)cnc3c2cnn3-c2ccccc2)c1 | 16 (≈ 44.4 µM) | 100 | inactive |  | inactive | inactive | inactive | 15 | inactive | inactive | inactive | inactive |  | 
7 | COc1ccc(Nc2c(C(=O)O)cnc3sccc23)cc1 |  | 100 | inactive |  | inactive | inactive | inactive | 0 | inactive | inactive | inactive | inactive |  | 
8 | O=C(O)c1cnc2sccc2c1Nc1cccc([N+](=O)[O-])c1 |  | 100 | inactive |  | inactive | inactive | inactive | 0 | inactive | inactive | inactive | inactive |  | 
9 | O=C(O)c1cnc2c(cnn2-c2ccccc2)c1Nc1ccc(F)cc1 |  | 100 | inactive |  | inactive | inactive | inactive | 0 | inactive | inactive | inactive | inactive |  | inactive
